Key:
[1] = tested on: Liver microsomes; experiment: Metabolic stability in human liver microsomes at 1 uM after 60 mins by LC/MS/MS analysis; conditions: 1 h
[2] = Drug uptake in CD1 mouse brain at 1 mg/kg, iv at 2 hrs; type: ADME, organism-based; set-up: dose 1 mg/kg, route intravenous; conditions: read-out: Drug uptake
In short: (§1)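 Screen of CNS penetration: CD-1 mice were dosed IV and plasma and brain concentrations were measured. Brain-to-plasma ratio was calculated, mostly at 6 h post dose, with one compound sampled at 2 h.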

[3] = Modulation of gamma secretase in CHO-2B7 cells assessed as reduction in amyloid beta 42 level after 5 hrs by MSD ELISA; type: cell-based; conditions: Cricetulus griseus, CHO-2B7, 5 h
[4] = Modulation of gamma secretase in CHO-2B7 cells assessed as reduction in amyloid beta 40 level after 5 hrs by MSD ELISA; type: cell-based; conditions: Cricetulus griseus, CHO-2B7, 5 h
[5] = Plasma concentration in CD1 mouse at 1 mg/kg, iv at 2 hrs; type: ADME, organism-based; set-up: dose 1 mg/kg, route intravenous; in short: as §1
[6] = Ratio of drug uptake in brain to plasma in CD1 mouse at 1 mg/kg, iv at 2 hrs; type: ADME, organism-based; set-up: dose 1 mg/kg, route intravenous; conditions: brain and plasma, read-out: BPR; in short: as §1
[7] = tested on: Liver microsomes; experiment: Metabolic stability in human liver microsomes assessed as compound remaining at 1 uM at 60 mins by LC/MS/MS analysis in absence of NADPH; type: ADME, Microsome; conditions: microsomes, 1 h, 1 µM
In short: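 Human liver microsomes were run without NADPH as a qualitative read of susceptibility to enzymatic hydrolysis. The read-out was percent parent remaining at 60 min.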

For `CC(C)[C@@H](OC(=O)N1CCC1)[C@H]1C[C@@H](C)[C@H]2[C@H](O1)[C@H](O)[C@@]1(C)[C@@H]3CC[C@H]4C(C)(C)[C@@H](O[C@H]5CNCCO5)CC[C@@]45C[C@@]35CC[C@]21C`, the Stability [1] was “Stable”, the concentration at 2 h [2] was 30 nM and the IC50 [3] was 0.26 µM. It also gave an IC50 [4] of 7.9 µM, a concentration at 2 h [5] of 326 nM and a Kp at 2 h [6] of 0.09. For the same compound, the Stability [7] was 123%.
